Experimental findings from ChEMBL document CHEMBL1828520, “Anti-AIDS agents 86. Synthesis and anti-HIV evaluation of 2',3'-seco-3'-nor DCP and DCK analogues” (Eur J Med Chem, 2011) are described below.

Data set [1] in a line: Chemical stability of the compound in 1% HCl assessed as compound remaining at 1 min by HPLC analysis. It counts as physicochemical. The settings on record: read-out: Stability. The method, boiled down:
(§1)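 Compound (1 mg) dissolved in MeOH (0.5 mL), 1% HCl (0.2 mL) added, shaken at room temperature. Remaining compound measured by reversed-phase HPLC (ODS2 column, 30% water/70% MeOH) as area % purity at the stated time.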

The nature of data set [2]: Chemical stability of the compound in 1% HCl assessed as compound remaining at 30 min by HPLC analysis. The note with it: read-out: Stability. The format is physicochemical. The method, boiled down:
as §1

In data set [3] the test system is Human immunodeficiency virus 1. The data set can be described thus: Antiviral activity against HIV 1 NL4-3 infected in human TZM-bl cells after 48 hrs by luciferase reporter gene assay. It counts as functional, organism-based. The note with it: Human immunodeficiency virus 1, NL4-3, TZM-bl. Put shortly:
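Single-round infection of TZM-bl cells with HIV-1 NL4-3 at 200 TCID50, in the presence of eight fourfold serial dilutions of compound. After 48 h, luciferase was read as RLU. Highest concentration tested was 20 μM.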

Data set [4] has as its system Human immunodeficiency virus 1. The data set can be described thus: Antiviral activity against HIV1 RTMDR in human […] cells after 48 hrs by luciferase reporter gene assay. The format is functional, organism-based. The note with it: Human immunodeficiency virus 1, RTMDR. Put shortly:
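Single-round infection of TZM-bl cells with 200 TCID50 virus plus test sample in eight fourfold dilutions; 48 h incubation, then Bright Glo luciferase read. Highest tested concentration 20 μM.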
In general terms: In a reporter assay the amount or activity of a reporter protein is the signal.

The nature of data set [5]: Cytotoxicity against human TZM-bl cells assessed as cell viability. It counts as cell-based. Put shortly:
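TZM-bl cells (1 × 10^5 cells/mL) exposed to various compound concentrations in parallel with the antiviral assay timing. Averaged from at least three independent experiments.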

A short description of data set [6]: Ratio of CC50 for human TZM-bl cells to EC50 for HIV 1 RTMDR infected in human TZM-bl cells.
Data set [7] in a line: Ratio of CC50 for human TZM-bl cells to EC50 for HIV 1 NL4-3 infected in human TZM-bl cells.

For orientation: EC50 means the concentration needed to bring the measured effect to its halfway point. The CC50 is the concentration giving 50% cytotoxicity.

On to `Cc1cc(=O)oc2c3c(ccc12)OC(C)(C)[C@H](OC(=O)[C@@]12CC[C@@](C)(C(=O)O1)C2(C)C)[C@@H]3OC(=O)[C@@]12CC[C@@](C)(C(=O)O1)C2(C)C`, for which, in data set [1], the remaining at […] stood at 100%. The remaining at 0.5 h in data set [2] was determined as 64%.

As to `CCOc1ccc2c(=O)cc(CC)oc2c1CN1CCN(C(=O)C(=O)c2cccs2)CC1`, the EC50 was more than 22 µM in data set [3] and 16.9 µM in data set [4]. Besides, the 50% cytotoxic concentration (CC50) in data set [5] is more than 22 µM. In addition, the “Ratio CC50/EC50” value in data set [6] came to 1.3.

In the case of `CCOc1ccc2c(=O)cc(CC)oc2c1CN1CCN(C(=O)C(=O)c2ccccc2)CC1`, the EC50 in data set [3] amounted to 16.7 µM; in data set [4], 16.3 µM. Also, in data set [5], the CC50 was more than 22.3 µM. The “Ratio CC50/EC50” value is more than 1.33 in data set [7] and more than 1.37 in data set [6].

With `CCOc1ccc2c(=O)cc(CC)oc2c1CN1CCN(C(=O)C(=O)c2c[nH]c3ccccc23)CC1`, the EC50 in data set [3] and in data set [4] was more than 20.5 µM each time. The CC50 in data set [5] is more than 20.5 µM.

`CCc1cc(=O)c2ccc(OCc3cccc(C(=O)OC)c3)c(COC(=O)C34CCC(C)(C(=O)O3)C4(C)C)c2o1` (configuration not stated) returned an EC50 in data set [3] of 0.93 µM. Further, in data set [5], the CC50 was more than 36.5 µM. The “Ratio CC50/EC50” value in data set [7] amounted to 39.2.

Consider `CCc1cc(=O)c2ccc(OCc3cc(OC)cc(OC)c3)c(COC(=O)C34CCC(C)(C(=O)O3)C4(C)C)c2o1` (configuration not stated), for which the EC50 in data set [3] was found to be 22.2 µM. For the same compound, the CC50 in data set [5] is more than 36.3 µM. In addition, in data set [7], the “Ratio CC50/EC50” value is listed as 1.64.

As for `CCc1cc(=O)c2ccc3c(c2o1)[C@@H](OC(=O)C12CCC(C)(C(=O)O1)C2(C)C)[C@@H](OC(=O)C12CCC(C)(C(=O)O1)C2(C)C)C(C)(C)O3` (some centres not stated), the EC50 in data set [3] amounted to 0.12 µM; in data set [4], 0.2 µM. Further, the CC50 in data set [5] was determined as 14.2 µM. The “Ratio CC50/EC50” value in data set [7] is 118.75; in data set [6], 71.25. The remaining at […] in data set [1] came to 100%. In addition, in data set [2], the remaining at 0.5 h stood at 91%.
